Measurements as given in ChEMBL document CHEMBL3576779, “Cyclic colisporifungin and linear cavinafungins, antifungal lipopeptides isolated from Colispora cavincola” (J Nat Prod, 2015).
Values after ≈ are worked out from the molar mass of the structure shown. Active and inactive are the calls of the source. The rule behind the calls is not given here. Non-standard residues stand in square brackets, D forms with d. Residues, ends and D or L forms follow the SMILES beside them. *: point of attachment. Pro(4R-Me) = C[C@H]1CN[C@H](C(=O)O)C1; Oleoyl = CCCCCCCC/C=C\CCCCCCCC(=O)*; hSer = N[C@@H](CCO)C(=O)O; Alaol = C[C@@H](CO)N*

Key:
[1] = tested on: Aspergillus fumigatus; assay: Antifungal activity against Aspergillus fumigatus ATCC 46645 at 8 ug/ml after 24 hrs by resazurin test; format: functional, organism-based
Outline: (§1)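 Tested with and without sublethal caspofungin (0.015 μg/mL for A. fumigatus, 0.03 μg/mL for C. albicans) at 37 °C for 24 h. Resazurin 0.002% added 3–4 h before reading; fluorescence read at ex 570/em 615 nm. C. albicans was grown overnight in SDB, set to OD600 0.25 in RPMI-modified medium (pH 7.1) and diluted 1:10. Run in triplicate.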

[2] = tested on: Candida albicans; assay: Antifungal activity against Candida albicans MY1055 at 8 ug/ml after 24 hrs by resazurin test; format: functional, organism-based; outline: as §1
[3] = tested on: Nakaseomyces glabratus; assay: Antifungal activity against Candida glabrata MY992 at 8 ug/ml after 24 hrs by resazurin test; format: functional, organism-based
[4] = tested on: Candida albicans; assay: Antifungal activity against Candida albicans MY1055 after 24 hrs by resazurin test in presence of caspofungin; format: functional; details: MY1055, 24 h; outline: as §1
[5] = tested on: Aspergillus fumigatus; assay: Antifungal activity against Aspergillus fumigatus ATCC 46645 after 24 hrs by resazurin test in presence of caspofungin; format: functional; details: ATCC 46645, 24 h; outline: as §1
[6] = tested on: Candida albicans; assay: Potentiation of caspofungin-induced antifungal activity against Candida albicans MY1055 at 1 ug/ml after 24 hrs by checkerboard method; format: functional, organism-based
Outline: (§2)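 Checkerboard of double dilutions: caspofungin at final 0.24–0.00018 μg/mL (columns) crossed with test compound at final 8–0.015 μg/mL (rows) in the central 80 wells of one plate. Caspofungin dose–response curves gave IC50 values at each compound level.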

[7] = tested on: Aspergillus fumigatus; assay: Potentiation of caspofungin-induced antifungal activity against Aspergillus fumigatus ATCC 46645 at 2 ug/ml after 24 hrs by checkerboard method relative to control; format: functional; outline: as §2
[8] = tested on: Candida albicans; assay: Antifungal activity against Candida albicans MY1055 after 24 hrs by 2-fold serial dilution method; format: functional; details: MY1055, 24 h
Outline: (§3)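 Cells were inoculated at 10^5 CFU/mL into 2-fold serial compound dilutions in growth medium and incubated at 37 °C. The MIC was recorded after 24 h as the lowest concentration inhibiting visible growth. Where given, the MIC80 is 80% inhibition, reported as prominent inhibition.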

[9] = tested on: Candida albicans; assay: Antifungal activity against Candida albicans MY1055 after 24 hrs by 2-fold serial dilution method in presence of 50% mouse serum; format: functional; details: MY1055, 24 h
[10] = tested on: Candida tropicalis; assay: Antifungal activity against Candida tropicalis ATCC 750 after 24 hrs by 2-fold serial dilution method; format: functional; details: ATCC 750, 24 h; outline: as §3
[11] = tested on: Nakaseomyces glabratus; assay: Antifungal activity against Candida glabrata ATCC 90030 after 24 hrs by 2-fold serial dilution method; format: functional; details: ATCC 90030, 24 h; outline: as §3
[12] = tested on: Clavispora lusitaniae; assay: Antifungal activity against Clavispora lusitaniae ATCC 34449 after 24 hrs by 2-fold serial dilution method; format: functional; details: ATCC 34449, 24 h; outline: as §3
[13] = tested on: Pichia kudriavzevii; assay: Antifungal activity against Candida krusei ATCC 6258 after 24 hrs by 2-fold serial dilution method; format: functional; details: ATCC 6258, 24 h; outline: as §3
[14] = tested on: Candida parapsilosis; assay: Antifungal activity against Candida parapsilosis ATCC 22019 after 24 hrs by 2-fold serial dilution method; format: functional; details: ATCC 22019, 24 h; outline: as §3
[15] = tested on: Aspergillus fumigatus; assay: Antifungal activity against Aspergillus fumigatus MF5668 after 48 hrs by 2-fold serial dilution method; format: functional; details: MF5668, 48 h
Outline: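 Broth microdilution MIC test: the inoculum was 10^5 CFU/mL, with a 2-fold serial dilution of compound in growth medium at 37 °C. The MIC was read after 48 h incubation as the lowest concentration inhibiting visible growth. Where given, the MIC80 is 80% inhibition, reported as prominent inhibition.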

[16] = tested on: Aspergillus fumigatus; assay: Antifungal activity against Aspergillus fumigatus ATCC 46645 assessed as growth inhibition after 24 hrs by checkerboard method; format: functional, organism-based; details: ATCC 46645, 24 h; outline: as §2

| MIC [4] [µg/mL] | MIC [5] [µg/mL] | SMILES | Activity [1] | Activity [2] | Activity [3] | Activity [6] | fold change (FC) [7] | MIC [8] [µg/mL] | MIC [9] [µg/mL] | MIC [10] [µg/mL] | MIC [11] [µg/mL] | MIC [12] [µg/mL] | MIC [13] [µg/mL] | MIC [14] [µg/mL] | MIC [15] [µg/mL] | MIC80 [15] [µg/mL] | IC50 [16] [nM] |
| --- | --- | --- | --- | --- | --- | --- | --- | --- | --- | --- | --- | --- | --- | --- | --- | --- | --- |
| 2 | 4 | CCCCCCCCCCCC(=O)N[C@@H](CCC(N)=O)C(=O)N[C@@H]1C(=O)NCCC(=O)N[C@H](Cc2c[nH]c3ccccc23)C(=O)N[C@@H](CO)C(=O)N[C@H](Cc2ccccc2)C(=O)O[C@@H]1C | inactive | inactive | inactive | Active | 5.3 | – | – | – | – | – | – | – | – | – | – |
| – | – | CCCCCCCC/C=C\CCCCCCCC(=O)N[C@H](C(=O)N1C[C@H](C)C[C@H]1C(=O)N[C@H](C(=O)N[C@@H](CCOC(C)=O)C(=O)N[C@@H](C)C=O)C(C)C)[C@@H](C)O (Oleoyl-T[Pro(4R-Me)]V[hSer](Ac)A-aldehyde) | – | – | – | – | – | 2 (≈ 2.53 µM) | > 32 | 0.5 (≈ 0.631 µM) | 2 (≈ 2.53 µM) | 2 (≈ 2.53 µM) | 4 (≈ 5.05 µM) | 2 (≈ 2.53 µM) | > 32 | 8 (≈ 10.1 µM) | – |
| – | – | CCCCCCCC/C=C\CCCCCCCC(=O)N[C@H](C(=O)N1C[C@H](C)C[C@H]1C(=O)N[C@H](C(=O)N[C@@H](CCO)C(=O)N[C@@H](C)CO)C(C)C)[C@@H](C)O (Oleoyl-T[Pro(4R-Me)]V[hSer]-Alaol) | – | – | – | – | – | > 32 | – | > 32 | > 32 | > 32 | > 32 | > 32 | – | – | – |
| – | – | CCCCCCCC/C=C\CCCCCCCC(=O)N[C@H](C(=O)N1C[C@H](C)C[C@H]1C(=O)N[C@H](C(=O)N[C@@H](CCO)C(=O)N[C@@H](C)C=O)C(C)C)[C@@H](C)O (Oleoyl-T[Pro(4R-Me)]V[hSer]A-aldehyde) | – | – | – | – | – | 2 (≈ 2.67 µM) | > 32 | 0.5 (≈ 0.667 µM) | 2 (≈ 2.67 µM) | 2 (≈ 2.67 µM) | 2 (≈ 2.67 µM) | 2 (≈ 2.67 µM) | > 32 | 8 (≈ 10.7 µM) | – |
| – | – | CC[C@H](C)C[C@H](C)CCCCCCCCC(=O)N[C@H]1C[C@@H](O)[C@@H](NCCN)NC(=O)[C@@H]2[C@@H](O)CCN2C(=O)[C@H]([C@H](O)CCN)NC(=O)[C@H]([C@H](O)[C@@H](O)c2ccc(O)cc2)NC(=O)[C@@H]2C[C@@H](O)CN2C(=O)[C@H]([C@@H](C)O)NC1=O [CASPOFUNGIN] | – | – | – | – | – | – | – | – | – | – | – | – | – | – | 33 |
